This is an account of results in paper PMC6301076 (Bioorganic & medicinal chemistry letters, 2018).

Molecules are shown by their SMILES. “And” between values parts separate entries of the source, which are not always exact repeats. Equal entries are not always repeated. Where two headings read alike, the source gives them in different places. Marks after values point to notes of the source that are not given here. Where only a bound is given, the exact number is not on record here.

The subject of data set [1] is cultured adult S. mansoni. Conditions: cited from earlier work.
The subject of data set [2] is S. mansoni. The note with it: cited from earlier work; for single oral dose ED50: S. mansoni mouse model.
For data set [3] the following is noted: after 100 mg/kg oral dose of Ro 13-3978 to mice; cited from earlier work.
The subject of data set [4] is schistosomula (NTS). The note with it: 10 μM concentration; cited from earlier work.
A short description of data set [5]: Aqueous solubility by nephelometry. It is filed as physicochemical. The note with it: concentration range; for Sol2.0: 0.01 M HCl (approx. pH 2.0); for Sol6.5: pH 6.5 phosphate buffer.
Data set [6] can be described thus: Plasma exposure after oral administration to mice. The data set is classed as in vivo. The note with it: 100 mg/kg, plasma concentration versus time profile.
Data set [7] can be described thus: In vitro intrinsic clearance in mouse liver microsomes. It is filed as in vitro ADME. The note with it: absence of co-factor. The method in brief:
(§1)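 Test compound incubated with human or mouse liver microsomes. Control incubations without NADPH detect cofactor-independent degradation, such as by non-specific microsomal esterases. Read-out is intrinsic clearance, also expressed as in vitro half-life.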

Data set [8] can be described thus: In vitro intrinsic clearance in human liver microsomes. The data set is classed as in vitro ADME. Conditions: absence of co-factor. The gist of the method: as §1
The subject of data set [9] is S. mansoni. The experiment in a line: In vivo antischistosomal activity in S. mansoni-infected mice. The note with it: 1 × 100 mg/kg po.

As to `CC1(C)NC(=O)N(c2ccc(F)c(C(F)(F)F)c2)C1=O` [Ro 13-3978, reference compound], the “effect on cultured adult S. mansoni” value in data set [1] was “little effect”. Further, the “single oral dose ED50” value in data set [2] is recorded as 15 mg/kg.

For the compound `CC(C)(NC(=O)Nc1ccc(F)c(C(F)(F)F)c1)C(=O)O` [compound 2], the “exposure relative to that of Ro 13-3978, based on AUC0-24h” value in data set [3] is recorded as less than 1%. In addition, the “activity against cultured adult S. mansoni” value in data set [1] (10 μM concentration) is listed as “no activity”. Besides, in data set [4], the “activity against schistosomula (NTS)” value was “no activity”. Besides, the “S. mansoni WBR” value in [2] (1 × 100 mg/kg po, S. mansoni-infected mice, ref 4 (Wang et al.), 100 mg/kg) was 67% and 67^d %. The compound also displayed a Sol2.0 in data set [5] of 25 to 50 µg/mL. The oral absorption entry in data set [6] is “rapid and extensive absorption”.

`CC(C)(NC(=O)Nc1ccccc1)C(=O)O` [compound 3] came in with a Sol6.5 in data set [5] of 50 to 100 µg/mL.

In the case of `CC(C)(C(=O)O)N1CCCN(c2ccc(F)c(C(F)(F)F)c2)C1=O` [compound 4], in data set [5], the Sol2.0 is recorded as >100/>100 μg/mL and the Sol6.5 is recorded as >100/>100 μg/mL.

Turning to `CC(C)(CC(=O)Nc1ccc(F)c(C(F)(F)F)c1)C(=O)O` [compound 5], in data set [5], the Sol2.0 is listed as 25-50/25-50 μg/mL and the Sol6.5 was 25-50/25-50 μg/mL.

Turning to `CC(C)(NC(=O)Cc1ccc(F)c(C(F)(F)F)c1)C(=O)O` [compound 6], in data set [5], the Sol2.0 was 50 to 100 µg/mL and the Sol6.5 was 25 to 50 µg/mL.

For `O=C(O)CNC(=O)Nc1ccc(F)c(C(F)(F)F)c1` [compound 7], in data set [5], the Sol2.0 was >100/>100 μg/mL and the Sol6.5 was >100/>100 μg/mL.

As to `O=C(Nc1ccc(F)c(C(F)(F)F)c1)NC1(C(=O)O)CC1` [compound 8], in data set [5], the Sol2.0 is >100/>100 μg/mL and the Sol6.5 is reported as >100/>100 μg/mL.

In [5], `O=C(Nc1ccc(F)c(C(F)(F)F)c1)NC1(C(=O)O)CCC1` [compound 9] returned a Sol2.0 of 50 to 100 µg/mL.

In the case of `CC(C)(C(=O)O)n1c(=O)[nH]c2cc(C(F)(F)F)c(F)cc21` [compound 10], in data set [5], the Sol2.0 lay in the range of 50 to 100 µg/mL.

For `CC(C)(C(=O)O)N1Cc2cc(F)c(C(F)(F)F)cc2NC1=O` [compound 11], in [5], the Sol2.0 lay in the range of 50 to 100 µg/mL.

For `CC(C)(NC(=O)Nc1ccc(F)c(C(F)(F)F)c1)C(N)=O` [compound 12], in [5], the Sol2.0 was 50-100/50-100 μg/mL and the Sol6.5 is recorded as 50-100/50-100 μg/mL.

`CCOC(=O)C(C)(C)NC(=O)Nc1ccc(F)c(C(F)(F)F)c1` [compound 13]: in data set [7], the “stability in control microsomal incubations” value is on record as “underwent non-NADPH mediated degradation”. The “stability in control microsomal incubations” value in data set [8] is reported as “underwent non-NADPH mediated degradation”. Further, in [9], the “S. mansoni WBR” value is on record as 70^f %. Moreover, in data set [5], the Sol2.0 is recorded as 3.1-6.3/3.1-6.3 μg/mL and the Sol6.5 is listed as 3.1-6.3/3.1-6.3 μg/mL.

Turning to `O=C(C1CCCCC1)N1CC(=O)N2CCc3ccccc3C2C1` (stereo not drawn) [praziquantel, reference compound], in data set [2], the “single oral dose ED50” value is reported as 172 mg/kg.
